Data from ChEMBL document CHEMBL2434866, “Synthesis, antibacterial and antioxidant activities of new 1-alkyl-4-(1-alkyl-4-oxo-1,4-dihydroquinolin-2-yl)pyridinium bromides” (2013).
The source made the active and inactive calls. No cut-off for these calls is given here.

Tests used:
Staphylococcus aureus [1] = experiment: Antibacterial activity against Staphylococcus aureus ATCC 25923 assessed as growth inhibition after 18 to 24 hrs by microdilution assay; type: functional
Summary of the method: (§1)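 Broth microdilution MIC in LB medium at pH 7.2. Compounds came from DMSO stocks and were serially diluted from 1000 to 7.8 (final). Inoculum was mid-log cells diluted to OD600 0.004 (about 5 × 10^5 CFU/mL). Plates were incubated at 37 °C for 18–24 h. MIC was the last dilution without visible turbidity. Controls were DMSO solvent, medium ± antibiotic, and ampicillin.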

[2] = Antioxidant activity assessed as trolox equivalent of ferric ion reducing activity using fe2+-TPTZ at 1 mg/ml after 20 mins by FRAP assay; type: functional
Summary of the method: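 Sample at 1 mg/mL was mixed with reagent, kept 20 min at room temperature, and read at 595 nm against a water blank. Triplicates were corrected for reagent and sample blanks. TEAC came from a five-point Trolox calibration curve.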

Enterococcus faecalis [3] = experiment: Antibacterial activity against Enterococcus faecalis ATCC 29212 assessed as growth inhibition after 18 to 24 hrs by microdilution assay; type: functional; summary of the method: as §1
Proteus vulgaris [4] = experiment: Antibacterial activity against Proteus vulgaris ATCC 13315 assessed as growth inhibition after 18 to 24 hrs by microdilution assay; type: functional; summary of the method: as §1
Klebsiella pneumoniae [5] = experiment: Antibacterial activity against Klebsiella pneumoniae ATCC 13883 assessed as growth inhibition after 18 to 24 hrs by microdilution assay; type: functional; summary of the method: as §1
Bacillus spizizenii [6] = experiment: Antibacterial activity against Bacillus subtilis ATCC 6633 assessed as growth inhibition after 18 to 24 hrs by microdilution assay; type: functional; summary of the method: as §1
Pseudomonas aeruginosa [7] = experiment: Antibacterial activity against Pseudomonas aeruginosa ATCC 27853 assessed as growth inhibition after 18 to 24 hrs by microdilution assay; type: functional; summary of the method: as §1
[8] = system: Radical scavenging activity; experiment: Antioxidant activity assessed as DPPH radical scavenging activity after 50 mins; type: functional
Summary of the method: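 DPPH• in methanol was mixed 1:1 with sample at five final concentrations (6.25–100.00), vortexed, and kept 50 min at room temperature. Absorbance was read at 517 nm and plotted against concentration, with reagent-blank and solvent controls. SC50 was read from the graph as the concentration halving the initial DPPH•.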

Staphylococcus aureus [9] = experiment: Antibacterial activity against Staphylococcus aureus ATCC 25923 assessed as growth inhibition at 100 ug/mL after 18 to 24 hrs by microdilution assay; type: functional, organism-based
Bacillus spizizenii [10] = experiment: Antibacterial activity against Bacillus subtilis ATCC 6633 assessed as growth inhibition at 100 ug/mL after 18 to 24 hrs by microdilution assay; type: functional
Klebsiella pneumoniae [11] = experiment: Antibacterial activity against Klebsiella pneumoniae ATCC 13883 assessed as growth inhibition at 100 ug/mL after 18 to 24 hrs by microdilution assay; type: functional, organism-based
Enterococcus faecalis [12] = experiment: Antibacterial activity against Enterococcus faecalis ATCC 29212 assessed as growth inhibition at 100 ug/mL after 18 to 24 hrs by microdilution assay; type: functional, organism-based
Pseudomonas aeruginosa [13] = experiment: Antibacterial activity against Pseudomonas aeruginosa ATCC 27853 assessed as growth inhibition at 100 ug/mL after 18 to 24 hrs by microdilution assay; type: functional, organism-based
Proteus vulgaris [14] = experiment: Antibacterial activity against Proteus vulgaris ATCC 13315 assessed as growth inhibition at 100 ug/mL after 18 to 24 hrs by microdilution assay; type: functional, organism-based

MIC (Staphylococcus aureus [1]) [µg/mL]	MIC (Enterococcus faecalis [3]) [µg/mL]	MIC (Proteus vulgaris [4]) [µg/mL]	MIC (Klebsiella pneumoniae [5]) [µg/mL]	MIC (Bacillus spizizenii [6]) [µg/mL]	MIC (Pseudomonas aeruginosa [7]) [µg/mL]	Structure (SMILES)	Activity [2] [equiv]	SC50 [8] [µg/mL]	growth inhibition (GI) (Staphylococcus aureus [9])	growth inhibition (GI) (Bacillus spizizenii [10])	growth inhibition (GI) (Klebsiella pneumoniae [11])	growth inhibition (GI) (Enterococcus faecalis [12])	growth inhibition (GI) (Pseudomonas aeruginosa [13])	growth inhibition (GI) (Proteus vulgaris [14])
125	125	125	125	250	125	CCCCCCCCCCCCn1c(-c2cc[n+](CCCCCCCCCCCC)cc2)cc(=O)c2ccccc21.[Br-]	39	82						
62.5	125	31.2	125	125	62.5	CCCCCCCCCCCn1c(-c2cc[n+](CCCCCCCCCCC)cc2)cc(=O)c2ccccc21.[Br-]	44	72						
15.6	62.5	62.5	31.2	62.5	15.6	CCCCCn1c(-c2cc[n+](CCCCC)cc2)cc(=O)c2ccccc21.[Br-]	94	112						
						CC1(C)S[C@@H]2[C@H](NC(=O)[C@H](N)c3ccccc3)C(=O)N2[C@H]1C(=O)O			Active	Active	Active	Active	Active	Active
						O=c1cc(-c2ccncc2)[nH]c2ccccc12	46	133						
500	250	500	250	500	500	CCCCCCCCCCCCCCCn1c(-c2cc[n+](CCCCCCCCCCCCCCC)cc2)cc(=O)c2ccccc21.[Br-]	66	133						
						Nc1ccccc1C(=O)/C=C/c1ccncc1	43	130						
31.2	62.5	125	62.5	62.5	62.5	CCCCCCCn1c(-c2cc[n+](CCCCCCC)cc2)cc(=O)c2ccccc21.[Br-]	59	56						
500	250	500	500	500	500	CCCCCCCCCCCCCCn1c(-c2cc[n+](CCCCCCCCCCCCCC)cc2)cc(=O)c2ccccc21.[Br-]	14	72						
15.6	62.5	31.2	31.2	31.2	31.2	CCCCCCCCn1c(-c2cc[n+](CCCCCCCC)cc2)cc(=O)c2ccccc21.[Br-]	59	85						
62.5	125	62.5	62.5	62.5	31.2	CCCCCCCCCCn1c(-c2cc[n+](CCCCCCCCCC)cc2)cc(=O)c2ccccc21.[Br-]	40	78						
31.2	62.5	31.2	31.2	62.5	62.5	CCCCCCCCCn1c(-c2cc[n+](CCCCCCCCC)cc2)cc(=O)c2ccccc21.[Br-]	59	55						
250	250	250	250	250	250	CCCCCCCCCCCCCn1c(-c2cc[n+](CCCCCCCCCCCCC)cc2)cc(=O)c2ccccc21.[Br-]	53	45						
7.8	31.2	62.5	15.6	31.2	7.8	CCCCCCn1c(-c2cc[n+](CCCCCC)cc2)cc(=O)c2ccccc21.[Br-]	141	56						
